Laboratory results as given in ChEMBL document CHEMBL1121653, “Potential pancreatic imaging agents. Tellurium-123m labeled DL-alpha-amino-gamma-(phenyltelluro)butyric acid” (J Med Chem, 1981).

How the values were obtained:
[1] = tested on: Rattus norvegicus; assay: Compound was evaluated for the distribution of radioactivity in female rat kidneys at time interval 24 hours following intravenous administration of [123mTe]- Labeled-DL-cu-Amino-r-( phenyltel1uro) butyric Acid, expressed as mean dose per gram of tiss; assay type: ADME, organism-based, Kidney; details: in vivo
Outline: (§1)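 Female Fischer 344 rats, 10–12 weeks old (180–210 g), fed ad libitum, given the 123mTe-labeled amino acid through a lateral tail vein under ether anesthesia. The basic solution was neutralized to pH ~8 with 1 N HCl and filtered (0.22 μm) before injection. Rats were decapitated at 30 min, 60 min, 4 h or 24 h. Organs were rinsed in saline and weighed, and radioactivity was counted on a Ge(Li) analyzer. Values are %dose/g, mean ± SD of 3 rats.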

[2] = tested on: Rattus norvegicus; assay: Compound was evaluated for the distribution of radioactivity in female rat liver at time interval 30 minutes following intravenous administration of [123mTe]- Labeled-DL-cu-Amino-r-( phenyltel1uro) butyric Acid, expressed as mean dose per gram of tiss; assay type: ADME, organism-based; details: in vivo, 0.5 h; outline: as §1
[3] = tested on: Rattus norvegicus; assay: Compound was evaluated for the distribution of radioactivity in female rat pancreas at time interval 60 minutes following intravenous administration of [123mTe]- Labeled-DL-cu-Amino-r-( phenyltel1uro) butyric Acid, expressed as mean dose per gram of t; assay type: ADME, organism-based; details: in vivo, 1 h; outline: as §1
[4] = tested on: Rattus norvegicus; assay: Compound was evaluated for the distribution of radioactivity in female rat liver at time interval 4 hours following intravenous administration of [123mTe]- Labeled-DL-cu-Amino-r-( phenyltel1uro) butyric Acid, expressed as mean dose per gram of tissue; assay type: ADME, organism-based; details: in vivo; outline: as §1
[5] = tested on: Rattus norvegicus; assay: Compound was evaluated for the distribution of radioactivity in female rat kidneys at time interval 4 hours following intravenous administration of [123mTe]- Labeled-DL-cu-Amino-r-( phenyltel1uro) butyric Acid, expressed as mean dose per gram of tissu; assay type: ADME, organism-based, Kidney; details: in vivo; outline: as §1
[6] = tested on: Rattus norvegicus; assay: Compound was evaluated for the distribution of radioactivity in female rat pancreas at time interval 24 hours following intravenous administration of [123mTe]- Labeled-DL-cu-Amino-r-( phenyltel1uro) butyric Acid, expressed as mean dose per gram of tissue; assay type: ADME, organism-based; details: in vivo; outline: as §1
[7] = tested on: Rattus norvegicus; assay: Compound was evaluated for the distribution of radioactivity in female rat spleene at time interval 24 hours following intravenous administration of [123mTe]- Labeled-DL-cu-Amino-r-( phenyltel1uro) butyric Acid, expressed as mean dose per gram of tiss; assay type: ADME, organism-based, Spleen; details: in vivo; outline: as §1
[8] = tested on: Rattus norvegicus; assay: Compound was evaluated for the distribution of radioactivity in female rat pancreas at time interval 30 minutes following intravenous administration of [123mTe]- Labeled-DL-cu-Amino-r-( phenyltel1uro) butyric Acid, expressed as mean dose per gram of t; assay type: ADME, organism-based; details: in vivo, 0.5 h; outline: as §1
[9] = tested on: Rattus norvegicus; assay: Compound was evaluated for the distribution of radioactivity in female rat blood at time interval 24 hours following intravenous administration of [123mTe]- Labeled-DL-cu-Amino-r-( phenyltel1uro) butyric Acid, expressed as mean dose per gram of tissue; assay type: ADME, organism-based; details: in vivo; outline: as §1
[10] = tested on: Rattus norvegicus; assay: Compound was evaluated for the distribution of radioactivity in female rat spleen at time interval 30 minutes following intravenous administration of [123mTe]- Labeled-DL-cu-Amino-r-( phenyltel1uro) butyric Acid, expressed as mean dose per gram of tis; assay type: ADME, organism-based; details: in vivo, 0.5 h; outline: as §1
[11] = tested on: Rattus norvegicus; assay: Compound was evaluated for the distribution of radioactivity in female rat spleen at time interval 4 hours following intravenous administration of [123mTe]- Labeled-DL-cu-Amino-r-( phenyltel1uro) butyric Acid, expressed as mean dose per gram of tissue; assay type: ADME, organism-based; details: in vivo; outline: as §1
[12] = tested on: Rattus norvegicus; assay: Compound was evaluated for the distribution of radioactivity in female rat kidneys at time interval 60 minutes following intravenous administration of [123mTe]- Labeled-DL-cu-Amino-r-( phenyltel1uro) butyric Acid, expressed as mean dose per gram of ti; assay type: ADME, organism-based, Kidney; details: in vivo, 1 h; outline: as §1
[13] = tested on: Rattus norvegicus; assay: Compound was evaluated for the distribution of radioactivity in female rat pancreas at time interval 4 hours following intravenous administration of [123mTe]- Labeled-DL-cu-Amino-r-( phenyltel1uro) butyric Acid, expressed as mean dose per gram of tiss; assay type: ADME, organism-based; details: in vivo; outline: as §1
[14] = tested on: Rattus norvegicus; assay: Compound was evaluated for the distribution of radioactivity in female rat blood at time interval 4 hours following intravenous administration of [123mTe]- Labeled-DL-cu-Amino-r-( phenyltel1uro) butyric Acid, expressed as mean dose per gram of tissue; assay type: ADME, organism-based; details: in vivo; outline: as §1
[15] = tested on: Rattus norvegicus; assay: Compound was evaluated for the distribution of radioactivity in female rat liver at time interval 60 minutes following intravenous administration of [123mTe]- Labeled-DL-cu-Amino-r-( phenyltel1uro) butyric Acid, expressed as mean dose per gram of tiss; assay type: ADME, organism-based; details: in vivo, 1 h; outline: as §1
[16] = tested on: Rattus norvegicus; assay: Compound was evaluated for the distribution of radioactivity in female rat blood at time interval 30 minutes following intravenous administration of [123mTe]- Labeled-DL-cu-Amino-r-( phenyltel1uro) butyric Acid, expressed as mean dose per gram of tiss; assay type: ADME, organism-based; details: in vivo, 0.5 h; outline: as §1
[17] = tested on: Rattus norvegicus; assay: Compound was evaluated for the distribution of radioactivity in female rat spleen at time interval 60 minutes following intravenous administration of [123mTe]- Labeled-DL-cu-Amino-r-( phenyltel1uro) butyric Acid, expressed as mean dose per gram of tis; assay type: ADME, organism-based; details: in vivo, 1 h; outline: as §1
[18] = tested on: Rattus norvegicus; assay: Compound was evaluated for the distribution of radioactivity in female rat liver at time interval 24 hours following intravenous administration of [123mTe]- Labeled-DL-cu-Amino-r-( phenyltel1uro) butyric Acid, expressed as mean dose per gram of tissue; assay type: ADME, organism-based; details: in vivo; outline: as §1
[19] = tested on: Rattus norvegicus; assay: Compound was evaluated for the distribution of radioactivity in female rat kidneys at time interval 30 minutes following intravenous administration in kidneys of [123mTe]- Labeled-DL-cu-Amino-r-( phenyltel1uro) butyric Acid, expressed as mean dose per; assay type: ADME, organism-based, Kidney; details: in vivo, 0.5 h; outline: as §1
[20] = tested on: Rattus norvegicus; assay: Compound was evaluated for the distribution of radioactivity in female rat blood at time interval 60 minutes following intravenous administration of [123mTe]- Labeled-DL-cu-Amino-r-( phenyltel1uro) butyric Acid, expressed as mean dose per gram of tiss; assay type: ADME, organism-based; details: in vivo, 1 h; outline: as §1

Compound `NC(CC[Te]c1ccccc1)C(=O)O` (stereo not given) has a Dose [1] of 1.489%, a Dose [2] of 0.32% and a Dose [3] of 0.654%. For the same compound, the Dose [4] was 1.046%, the Dose [5] was 2.169% and the Dose [6] was 0.334%. It also gave a Dose [7] of 0.28%, a Dose [8] of 0.206% and a Dose [9] of 0.485%. The Dose [10] was 0.129%, the Dose [11] was 0.234% and the Dose [12] was 2.628%. It also gave a Dose [13] of 0.434%, a Dose [14] of 0.451% and a Dose [15] of 0.534%. It also gave a Dose [16] of 0.208%, a Dose [17] of 0.238% and a Dose [18] of 2.139%. For the same compound, the Dose [19] was 1.019% and the Dose [20] was 0.497%.
